# E-selectin induc – E-selectin induction on HUVECs | P16581 | HUVEC E-selectin immunofluorescence imaging; normalized: neutral wells 0, TNF-alpha wells 100 | activation, % at 7.58 µM | 260,000 compounds, 0.37% hits;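 active = mean E-selectin-positive cell signal at least 10% of the positive control, reached in at least 60% of replicates, without over 20% cell loss; inconclusive = no rule given, readout overlaps actives, possibly toxicity-flagged; inactive = the rest, including those meeting only one limit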
# Target sequence (P16581 whole entry, looked up): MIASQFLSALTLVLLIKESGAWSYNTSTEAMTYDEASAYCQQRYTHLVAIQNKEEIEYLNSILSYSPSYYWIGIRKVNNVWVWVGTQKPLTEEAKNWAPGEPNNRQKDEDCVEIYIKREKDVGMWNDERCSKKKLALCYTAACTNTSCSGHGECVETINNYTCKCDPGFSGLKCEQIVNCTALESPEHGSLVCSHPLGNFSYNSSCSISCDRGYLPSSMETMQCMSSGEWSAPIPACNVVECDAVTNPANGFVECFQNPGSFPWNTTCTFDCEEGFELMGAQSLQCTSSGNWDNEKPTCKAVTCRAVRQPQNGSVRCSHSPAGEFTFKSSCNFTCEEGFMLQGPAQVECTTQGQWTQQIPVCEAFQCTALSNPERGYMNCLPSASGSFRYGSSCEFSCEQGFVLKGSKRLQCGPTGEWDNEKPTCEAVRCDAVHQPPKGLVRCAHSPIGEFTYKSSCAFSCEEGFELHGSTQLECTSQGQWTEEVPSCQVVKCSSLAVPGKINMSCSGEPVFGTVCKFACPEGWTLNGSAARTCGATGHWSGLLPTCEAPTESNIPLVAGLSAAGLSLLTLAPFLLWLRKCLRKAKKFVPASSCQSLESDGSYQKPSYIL
#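 Read-out: % PE-positive cells | Test system: HUVEC | Doses: One compound dose added by pin transfer | Buffer or medium: EGM-2 over gelatin coat | Signal: Immunofluorescence imaging | Benchmarks: TNF-alpha, DMSO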
# SIRT5 block – inhibitors of human sirtuin-5 desuccinylase; Q9NXA8; Purified SirT5, succinyl-peptide AMC, trypsin-coupled fluorescence; inhibition, % at 15 µM; 330,000 compounds, 1.1% hits; AID 652115; in the data active = inhibition above about 15%; inconclusive = no clear call, values can overlap the other calls
# DENV2 CPE – DENV2-induced cell death inhibition. 350,000 compounds, 1.7% hits. CPE inhibition, % at 9.99 µM. DENV2-infected cells, cytopathic effect rescue, plate reader; in the data active = CPE inhibition above about 20%, passing the limit was not always enough; inconclusive = no clear call, values can overlap the other calls; tested in BHK-21 cells;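 note: 0% = median of neutral control wells and 100% = median of positive control wells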
# Numbers without * were called inactive; ? = inconclusive; · = not tested or not shown. The list is not random: actives were taken first. Their share in the collection is about 2.8%.
SMILES,E-selectin induc,SIRT5 block,DENV2 CPE
CO[C@H]1CN(C)C(=O)c2cc(NC(=O)Nc3ccccc3)ccc2OC[C@H](C)N(C(=O)CN(C)C)C[C@H]1C,0,-3,-9
CC(C)C#Cc1ccc2c(c1)O[C@@H](CN(C)C(=O)C1CCCCC1)[C@H](C)CN([C@H](C)CO)S2(=O)=O,2,·,·
O=S(=O)(NC[C@@H]1[C@@H](c2ccccc2)[C@@H](CO)N1CC1CC1)c1ccccc1,0,-3,13
C[C@@H]1CN([C@@H](C)CO)S(=O)(=O)c2ccc(C#Cc3ccc(F)cc3)cc2O[C@@H]1CN(C)S(=O)(=O)c1ccc(F)cc1,0,26*,2
CC(=O)Nc1ccc(C(=O)N2CCN(C(=O)c3ccco3)CC2)cc1,·,17*,·
CCNC(=O)C[C@@H]1CC[C@@H]2[C@H](COc3ccc(NC(=O)Cc4ccccc4)cc3C(=O)N2C)O1,0,2,27*
Cc1ccc(S(=O)(=O)N2CCC3CC2c2cc(Cl)ccc23)cc1 (stereo unspecified),-1,-2,6
c1cncc(-c2cnc3ccccc3c2)c1,1,·,-6
CC(C)(C)OC(=O)C[C@H]1C/C=C\C[C@@H](CC(=O)N[C@@H](CO)Cc2ccccc2)C(=O)NC[C@H](c2ccccc2)OC1=O,1,1,58*
O=C(C1CCCCC1)N1CC2(C1)[C@H](c1ccccc1)[C@H](CO)N2Cc1nccs1,0,-1,-2
COC(=O)[C@]12CCCCC=C1N(Cc1ccc(Cl)cc1Cl)C(=O)[C@H](CC(=O)NCC13CC4CC(CC(C4)C1)C3)C2,0,0,-4
COC(=O)C[C@H]1C[C@@H]2c3cc(NS(=O)(=O)c4ccc(OC)cc4)ccc3O[C@@H]2[C@@H](CO)O1,0,·,0
O=C(COc1ccccc1)NCC(=O)N/N=C/C=C/c1ccccc1,-3,20*,-2
CCCC#Cc1cnc2c(c1)C(=O)N([C@@H](C)CO)C[C@@H](C)[C@@H](CN(C)C(=O)c1ccc3c(c1)OCO3)O2,1,1,·
CCC(=O)N1CC2(C1)[C@H](c1ccccc1)[C@H](CO)N2Cc1ccccc1OC,0,23*,-10
C[C@H](CO)N1C[C@H](C)[C@H](CN(C)C(=O)Nc2ccc3c(c2)OCO3)Oc2ccc(NC(=O)NC3CCCCC3)cc2CC1=O,-8,6,4
C[C@@H]1CN([C@H](C)CO)C(=O)c2cccc(NC(=O)Nc3ccc4c(c3)OCO4)c2O[C@@H]1CN(C)Cc1ccc(-c2ccccc2)cc1,-3,9,-1
C[C@@H]1CN([C@@H](C)CO)C(=O)c2cc(NC(=O)Nc3ccccc3)ccc2O[C@@H]1CN(C)C(=O)Nc1ccc(C(F)(F)F)cc1,51*,11,-4
C[C@@H]1CN([C@H](C)CO)C(=O)c2cc(NS(=O)(=O)c3ccc(F)cc3)ccc2O[C@H]1CN(C)C(=O)NC1CCCCC1,0,1,17
C[C@@H]1CN([C@H](C)CO)C(=O)c2cc(NC(=O)CCCN(C)C)ccc2O[C@@H](C)CCCCO[C@H]1CN(C)S(=O)(=O)c1ccc(F)cc1,0,-4,17
CC1Cc2ccccc2N1S(=O)(=O)c1cnc(Cl)c(Cl)c1 (stereo unspecified),5,-3,5
CN1C(=O)c2cc(NC(=O)c3ccc(C#N)cc3)ccc2OC[C@H]2O[C@@H](CC(=O)NC3Cc4ccccc4C3)CC[C@@H]21,0,5,75*
Cc1ccc(S(=O)(=O)Nc2ccc3c(c2)C(=O)N([C@H](C)CO)C[C@H](C)[C@@H](CN(C)C(=O)Nc2cccc4ccccc24)O3)cc1,0,-3,41*
COc1ccc(C(=O)N2C[C@@H]3[C@H](c4ccccc42)[C@H](CO)N3C(=O)NC(C)C)cc1,0,-4,27*
CCC(=O)N1Cc2cc(C(=O)N(C)C)nc(-c3cccc(-c4cncnc4)c3)c2[C@H]1CCO,0,4,-4
SMILES,E-selectin induc,SIRT5 block,DENV2 CPE
CCCNC(=O)[C@H]1[C@H](CO)[C@H]2Cn3c(ccc(-c4cccc(F)c4)c3=O)[C@H]2N1C(=O)CC,0,-25,-6
Cc1noc(C)c1NC(=O)N(C)C[C@@H]1OCCCC[C@H](C)Oc2ccc(NC(=O)Nc3ccc(C(F)(F)F)cc3)cc2C(=O)N([C@@H](C)CO)C[C@@H]1C,0,5,30*
COc1cccc(OC)c1OCCN1CCC(C(=O)NC(c2ccc3c(c2)OCO3)c2ccccn2)CC1 (stereo unspecified),0,·,-4
C[C@H]1CN([C@@H](C)CO)C(=O)c2cc(C#CC3CC3)cnc2O[C@@H]1CN(C)C(=O)C1CCCCC1,4,·,·
O=C(c1cncc(Br)c1)N1CCN(S(=O)(=O)c2ccccc2)CC1,·,1,-5
COc1ccccc1CNC(=O)C[C@@H]1C[C@H]2c3cc(NC(=O)Nc4ccc(C(F)(F)F)cc4)ccc3O[C@H]2[C@@H](CO)O1,5,3,36*
CS(=O)(=O)N(CCC#N)Cc1ccco1,-1,16*,-2
O=C(C1=NN[C@@H]2C(=O)N(c3cccc(C(F)(F)F)c3)C(=O)[C@H]12)c1ccc2ccccc2n1,0,·,·
O=C(Nc1ccc(Cl)cc1)N[C@@H]1CC[C@@H](CCn2cc(Cc3ccccc3)nn2)O[C@@H]1CO,-2,4,-6
Cc1ccc(CC(=O)Nc2cccc(C(=O)Nc3c(C)n(C)n(-c4ccccc4)c3=O)c2)cc1C,·,0,31*
CN1c2ccc(Br)cc2[C@H]2[C@H](CCN2S(=O)(=O)c2cccc(F)c2)[C@@H]1CO,-1,2,14
O=C(C[C@@H]1CC[C@H]2[C@@H](COC[C@@H](O)CN2CC2CCCC2)O1)NCc1ccc(Cl)cc1,0,-1,-9
Cc1ccc(S(=O)(=O)N[C@H]2CC[C@H](CCNC(=O)C3CCC3)O[C@@H]2CO)cc1,0,0,-8
Cc1ccc(S(=O)(=O)Nc2ccc3c(c2)C(=O)N([C@@H](C)CO)C[C@@H](C)[C@@H](CN(C)C(=O)Nc2ccc(C(F)(F)F)cc2)OCCCC[C@@H](C)O3)cc1,0,15*,4
O=C1C=C(c2ccc(F)c(Cl)c2)C[C@@H](c2ccc(F)cc2)C1,0,0,23*
O=C(Nc1ccc(F)cc1)N[C@@H]1CC[C@@H](CCn2cc(C3(O)CCCC3)nn2)O[C@H]1CO,0,-2,10

# Assay outcomes: PubChem BioAssay, Broad Institute
